Activity calls are given as the source filed them. No cut-off for these calls is given here.
Assays:
Platelet [1] = test: Inhibition of arachidonic acid-induced platelet aggregation in rabbit platelet rich plasma by Born's turbidimetric method; assay type: functional; conditions: Oryctolagus cuniculus
How it was run: (§1)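 Rabbit carotid blood in 3.8% sodium citrate (9:1); PRP by 500g spin for 10 min, PPP by a further 3000g spin for 10 min. PRP was preincubated in duplicate for 5 min at 37 °C with vehicle or agent (0.1, 0.2, 0.4, 0.8, 1.6 mM). Aggregation was triggered by ADP (10 μM final) or AA (1 mM), and maximal light transmission was read within 5 min, within 3 h of collection. Inhibition % = 100 × (1 − treated/control); IC50 was calculated.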

Platelet [2] = test: Inhibition of adenosine diphosphate-induced platelet aggregation in rabbit platelet rich plasma by Born's turbidimetric method; assay type: functional; conditions: Oryctolagus cuniculus; how it was run: as §1
Rattus norvegicus [3] = test: Anticerebral ischemic activity in Sprague-Dawley rat middle cerebral artery occlusion model assessed as reduction of water content in brain at 80 mg/kg, ig for 7 consecutive days; assay type: functional, organism-based; parameters: dose 80 mg/kg
How it was run: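 Rats given oral saline-vehicle pretreatment for 7 days underwent 2 h suture MCAO plus reperfusion. At 24 h the animals were decapitated and brains weighed wet, then dried at 105 °C for 24 h. Water % = (wet − dry)/wet × 100; n = 6/group.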

Plasma = test: Anticoagulant activity in rabbit plasma assessed as length of activated partial thromboplastin time; assay type: functional, cell-free; conditions: Oryctolagus cuniculus
Platelet [4] = test: Inhibition of adenosine diphosphate-induced platelet aggregation in rabbit platelet rich plasma at 0.1 mM by Born's turbidimetric method; assay type: functional; conditions: Oryctolagus cuniculus; how it was run: as §1
Platelet [5] = test: Inhibition of arachidonic acid-induced platelet aggregation in rabbit platelet rich plasma at 0.1 mM by Born's turbidimetric method; assay type: functional; conditions: Oryctolagus cuniculus; how it was run: as §1
Rattus norvegicus [6] = test: Antioxidant activity in Sprague-Dawley rat middle cerebral artery occlusion model assessed as decrease in malondialdehyde level in brain at 80 mg/kg, ig for 7 consecutive days; assay type: functional; parameters: scale not given: the % may be the effect or the level left; conditions: route intragastric
How it was run: (§2)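 Rats pretreated orally in saline for 7 days underwent 2 h MCAO with reperfusion. At 24 h brains were removed, rinsed in cold 0.9% saline, blotted and stored at −70 °C. After protein quantification, GSH, SOD activity and MDA were measured with commercial kits; n = 12/group.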

Rattus norvegicus [7] = test: Antioxidant activity in Sprague-Dawley rat middle cerebral artery occlusion model assessed as increase in superoxide dismutase activity at 80 mg/kg, ig for 7 consecutive days; assay type: functional; conditions: route intragastric; how it was run: as §2
Rattus norvegicus [8] = test: Antioxidant activity in Sprague-Dawley rat middle cerebral artery occlusion model assessed as increase in glutathione level in brain at 80 mg/kg, ig for 7 consecutive days; assay type: functional; conditions: route intragastric; how it was run: as §2
Rattus norvegicus [9] = test: Anticerebral ischemic activity in Sprague-Dawley rat middle cerebral artery occlusion model assessed as reduction in infarct size in brain at 80 mg/kg, ig for 7 consecutive days by TTC assay; assay type: functional; parameters: scale not given: the % may be the effect or the level left; conditions: route intragastric
How it was run: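 SD rats, chloral hydrate 350 mg/kg ip anaesthesia; right MCA occluded 2 h by silicone-tipped 4-0 nylon filament via ECA into ICA (>80% CBF drop by laser Doppler, 37 ± 0.5 °C), then reperfusion. Dosed in normal saline orally daily 7 days before ischemia. At 24 h, 2-mm coronal slices stained 2% TTC 30 min 37 °C; infarct area as % of whole brain; n = 6.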

Rattus norvegicus [10] = test: Anticerebral ischemic activity in Sprague-Dawley rat middle cerebral artery occlusion model assessed as reduction in neurological deficit score at 80 mg/kg, ig for 7 consecutive days by Longa's method; assay type: functional; parameters: scale not given: the % may be the effect or the level left; conditions: route intragastric
How it was run: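 SD rats were dosed orally in normal saline for 7 days before ischemia (n = 12/group). They were anesthetized ip with 350 mg/kg chloral hydrate and given MCAO with a silicone-tipped 4-0 nylon suture for 2 h, then reperfusion. Occlusion was confirmed as >80% CBF drop by laser Doppler, with core temperature held at 37 °C. Deficits were scored blinded by modified Longa's method 24 h after reperfusion.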

PC-12 [11] = test: Antioxidant activity in rat PC12 cells assessed as inhibition of hydroxyl radical-induced cytotoxicity at 10 uM treated for 2 hrs prior to H2O2/Fe+ challenge measured after 1 hr by MTT assay (reference value: 61.95%); assay type: functional; parameters: scale not given: the % may be the effect or the level left
PC-12 [12] = test: Antioxidant activity in rat PC12 cells assessed as inhibition of hydrogen peroxide induced cytotoxicity at 10 uM treated for 2 hrs prior to H2O2 challenge measured after 1 hr by MTT assay (reference value: 52.45%); assay type: functional; parameters: scale not given: the % may be the effect or the level left
Rattus norvegicus [13] = test: Antithrombotic activity in Sprague-Dawley rat arteriovenous shunt model assessed as reduction of thrombus dry weight at 80 mg/kg, po qd for 5 consecutive days; assay type: functional; parameters: scale not given: the % may be the effect or the level left
How it was run: (§3)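 Male SD rats were dosed by gavage in saline daily for 5 days (n = 12/group). An A-V shunt linked the right carotid artery to the left jugular vein: a saline-filled 14 cm polyethylene tube holding 6 cm of four braided silk threads. After 15 min of flow, the threads were weighed wet, then dried 6 h at room temperature and reweighed, less the pre-experiment thread weight.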

Rattus norvegicus [14] = test: Antithrombotic activity in Sprague-Dawley rat arteriovenous shunt model assessed as reduction of thrombus wet weight at 80 mg/kg, po qd for 5 consecutive days; assay type: functional; parameters: scale not given: the % may be the effect or the level left; how it was run: as §3

| SMILES | IC50 (Platelet [1]) | IC50 (Platelet [2]) | Activity (Plasma) | inhibition at 100 µM (Platelet [4]) | inhibition at 100 µM (Platelet [5]) | Activity (Rattus norvegicus [13]) | Activity (Rattus norvegicus [14]) | other results |
| --- | --- | --- | --- | --- | --- | --- | --- | --- |
| CCCCCCC1SC(=O)c2ccccc21 (racemic) | 830 µM | 800 µM |  |  |  |  |  |  |
| CCC1SC(=O)c2ccccc21 (racemic) | > 1000 µM | > 1000 µM |  |  |  |  |  |  |
| CCCCC1SC(=O)c2ccccc21 (racemic) | 350 µM | > 1000 µM |  |  |  |  |  |  |
| CCCCC1OC(=O)c2ccccc21 (racemic) [RAC-3-N-BUTYLPHTHALIDE] | 480 µM | > 1000 µM | inactive | 9.5% | 17.4% | 26.9% | 23.58% | Activity (Rattus norvegicus [3]): inactive; Activity (Rattus norvegicus [6]): 25.73%; Activity (Rattus norvegicus [7]): 33.61%; Activity (Rattus norvegicus [8]): 40.83%; Activity (Rattus norvegicus [9]): 40.04%; Activity (Rattus norvegicus [10]): 31.47%; Activity (PC-12 [11]): 73.05%; Activity (PC-12 [12]): 68.05% |
| CC(=O)Oc1ccccc1C(=O)O [ASPIRIN] | 150 µM | 880 µM | inactive | 10.8% | 37.2% | 34.19% | 33.45% |  |
| CC(C)CCC1SC(=O)c2ccccc21 (racemic) | > 1000 µM | > 1000 µM |  |  |  |  |  |  |
